In ChEMBL document CHEMBL4359878, “Discovery of 4-piperazinyl-2-aminopyrimidine derivatives as dual inhibitors of JAK2 and FLT3” (Eur J Med Chem, 2019):

Key:
Assay type in all cases: functional
[1] = tested on: HEL; assay: Induction of cell cycle arrest in human HEL cells assessed as accumulation at G2 phase at 3 uM after 72 hrs by propidium iodide-staining based flow cytometry (reference value: 15.10%)
Procedure, shortened: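 Subconfluent HEL cells were treated for 72 h at 0.33, 1.0, 3.0 or 9.0 μM, with untreated cells as control. Cultures were pulsed with 10 μM BrdU for 30 min at 37 °C before harvest, then PBS-washed, fixed in 70% ethanol and denatured in 2 M HCl. After neutralization, cells were stained with fluorescein anti-BrdU antibody and propidium iodide. DNA content was measured by flow cytometry with 488 nm excitation.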

[2] = tested on: HEL; assay: Induction of apoptosis in human HEL cells assessed as late apoptotic cells at 0.33 uM after 72 hrs by FITC-annexin V/propidium iodide-double staining based flow cytometry (reference value: 1.63%)
[3] = tested on: HEL; assay: Induction of apoptosis in human HEL cells assessed as viable cells at 1 uM after 72 hrs by FITC-annexin V/propidium iodide-double staining based flow cytometry (reference value: 93.77%); settings: read-out: Activity
[4] = tested on: HEL; assay: Induction of apoptosis in human HEL cells assessed as viable cells at 3 uM after 72 hrs by FITC-annexin V/propidium iodide-double staining based flow cytometry (reference value: 93.77%); settings: read-out: Activity

SMILES: CC(=O)c1ccc(NC(=O)N2CCN(c3ccnc(Nc4ccc(N5CCOCC5)cc4)n3)CC2)cc1
- Activity [1]: 5.91%
- Activity [2]: 4.3%
- viability at 1 µM [3]: 47.9%
- viability at 3 µM [4]: 22.6%
